According to ChEMBL document CHEMBL4513216, “Probing the Open Global Health Chemical Diversity Library for Multistage-Active Starting Points for Next-Generation Antimalarials” (ACS Infect Dis, 2020):

Assay: Toxicity liver stage against HepG2, at 10uM
Assay type: cell-based
Design: test concentration 10 uM, cell line HepG2-A16-CD81EGFP
Conditions: human, HepG2-A16-CD81EGFP cells; read-out: INHIBITION
In short: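 Uninfected HepG2-A16-CD81EGFP cells, 3 × 10^3 per well, 1536-well, plated on prespotted compound at 10 μM final, parasite-free screening media added to match infected plates; puromycin 10 μM positive, DMSO 0.5% negative; run in parallel with 48 h PbLuc assay at 37 °C, 5% CO2; viability by CellTiter-Glo luminescence, normalized to controls.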

Row | SMILES | cytotoxicity at 10 µM
1 | O[C@@H]1C[C@@H](c2nc(-c3ccccc3)no2)N(C2CCOCC2)C1 | -1.83%
2 | Cc1ccc(CN[C@@H]2CO[C@H](CNS(=O)(=O)c3ccccc3)[C@H]2O)cc1 | -10.1%
3 | COc1ccc(Nc2nc(N)c(C(C)=O)s2)cc1OC | 1.8%
4 | Cc1cc(N2CCCC2)nc(N(C)CCO)c1C#N | 0.252%
5 | Cc1cccc(N2CCN(S(=O)(=O)CCN)CC2)c1 | 0.0723%
6 | O=S(=O)(NCC1CCN(c2cnccn2)CC1)C1CC1 | 11.3%
7 | O=C(Cn1ccc2ccccc21)Nc1cc(N2CCCC2)ncn1 | 4.24%
8 | O=C(CSC1CCCC1)N1CCN(c2ccc(-n3cncn3)nn2)CC1 | 6.93%
9 | CCN(C)C(=O)c1ncn2c(C3CCN(S(C)(=O)=O)CC3)ccnc12 | -3.68%
10 | CC(=O)N1CCC2(CC1)C(=O)N(C)c1c(F)cccc12 | -11.2%
11 | CCOC(=O)c1ccc(NC(=O)c2c(O)nc3c(c2O)CCCC3)cc1 | 8.46%
12 | Cc1cccc(NC(=O)Cc2cnc3n(C)c(=O)[nH]c(=O)n23)c1 | -5.17%
13 | O=C(c1ccnnc1)N1CCC2(CC1)CC(N1CCOCC1)C2 | 6.97%
14 | CC(C)(C)NC(=O)c1ccn(COc2ccccc2Cl)n1 | 10.7%
15 | CSc1ccc(CNc2n[nH]c(C)n2)cc1 | -3.58%
16 | CCn1cc(NC(=O)c2c(C)nn(C)c2C)c(C(N)=O)n1 | 0.946%
17 | CCOCCCNc1ncc(-c2onc(C)c2C)c(-c2ccco2)n1 | 10.2%
18 | CN(C)C(=O)C1CCc2nnc(CNC(=O)c3ccc(Cl)cc3Cl)n21 (stereo not given) | 7.61%
19 | CC(C)(C)n1cc(C#N)cc1NC(=O)CCS(=O)(=O)C1CCCC1 | -0.935%
20 | CC(C)CCN1CCN(c2ncnc3nc(N)ccc23)CC1 | 11.5%
21 | CC(C(N)=O)N1CCN(c2ncc(Cl)cn2)CC1 (stereo not given) | -1.26%
22 | Cc1nn(C)c(Cl)c1C(=O)NCC1(C(N)=O)CCOCC1 | 1.64%

Row | SMILES | cytotoxicity at 10 µM
23 | CCCc1nnc(SCC(=O)Nc2cc(C(C)(C)C)nn2C)[nH]1 | 10.7%
24 | CC(C)(C)NC(=O)N1CCN2C(=O)OCC2C1 (stereo not given) | -1.96%
25 | O=C(NC1CCN(c2ccccc2OC(F)F)C1)c1cccnc1 (stereo not given) | 6.89%
26 | CCSc1cc(C(=O)NC2CCN(C(=O)c3ccncc3)CC2)ccn1 | 5.88%
27 | CC(C)(C)C(=O)NCCCC(=O)NC(C)(C)c1ccc2c(c1)OCO2 | 12.1%
28 | O=C(CCCn1cncn1)NC1(c2cccc(Br)c2)CC1 | 9.57%
29 | CCc1cnc(CN(C)C2CCN(CC3CCN(C(C)=O)CC3)C2)o1 (stereo not given) | 4.84%
30 | N#Cc1ccccc1N1CCC(Nc2nccnc2C#N)CC1 | 12.9%
31 | O=S(=O)(NCC1CCOC1)N1CCc2ccccc2C1 (stereo not given) | -4.06%
32 | CCc1nnc2n1CC(CNc1cnc3ccccc3n1)CC2 (stereo not given) | -37.4%
33 | CCOCCCC(=O)NCC(c1ccccc1)N1CCc2sccc2C1 (stereo not given) | 2.69%
34 | CN(Cc1ccc(Cl)s1)C(=O)CN1CC(n2cccn2)C1 | -6.88%
35 | CSc1ccc(OCCN2CCC(n3cncn3)CC2)cc1 | -12.6%
36 | N#Cc1ccsc1N1CCC(Sc2ncc[nH]2)C1=O (stereo not given) | 2.72%
37 | COCCCN(C)c1ncccc1I | 2.28%
38 | CNC(=O)c1cccc(NC(=O)CN2CCN(S(C)(=O)=O)CC2)c1 | 1.82%
39 | Cc1cnn(CC2CN(CCN3CCCC3=O)CCO2)c1 (stereo not given) | -9.7%
40 | CCc1noc(C(C)N(C)CC(=O)Nc2ccc(C)cc2)n1 (stereo not given) | -6.42%
41 | O=C(Cc1ccccc1F)N1CCN(C(=O)c2cccc(F)c2)CC1 | 7.7%
42 | CNc1cc(N2CCCC2CNCc2c[nH]nc2C(C)(C)C)ncn1 (stereo not given) | 7.91%
43 | COCCN1C(=O)CC(c2cccnc2)C12CCN(C)CC2 (stereo not given) | -97.6%
44 | CS(=O)(=O)NC[C@H]1OC[C@@H]2CN(Cc3cccnc3)CC[C@@H]21 | 12.7%

Row | SMILES | cytotoxicity at 10 µM
45 | c1cc(CN2CC[C@@H]3CN(c4cncnc4)C[C@@H]3C2)ccn1 | -116%
46 | CC(C)OC[C@H]1CCC[C@]12CN(C(=O)C1CCOCC1)CCO2 | -99.1%
47 | COCC(=O)N1CC[C@@H](N2CCOCC2)[C@@H]1Cc1cccnc1 | -95.5%
48 | O=S(=O)(c1ccccc1)N1CCC[C@]2(C[C@@H](OCC3CC3)CO2)C1 | -69.2%
49 | Cn1cc(CN2CCC3(CCCCN3S(C)(=O)=O)CC2)cn1 | -76.9%
50 | CSc1ccc(-c2nc(CN3CCCC(CNC(C)=O)C3)c(C)o2)cc1 (stereo not given) | 2.32%
51 | CSCCCN1C[C@H](NC(=O)c2ccc(C#N)nc2)[C@@H](C2CC2)C1 | 2.72%
52 | CC(CCN1CCCn2nc(CNS(C)(=O)=O)cc2C1)c1ccccc1 (stereo not given) | 8.85%
53 | CCc1cc(NCC(O)CN2CCCCC2)ncn1 (stereo not given) | -0.714%
54 | OCC1CCCCN1Cc1cc(O)c2cccc(F)c2n1 (stereo not given) | -0.357%
55 | Cc1ccc(-c2cn[nH]c2C2CCCN(c3ncccn3)C2)cc1 (stereo not given) | 87.3%
56 | CCCc1nc(N2CCN(Cc3ccccn3)CC2)c2cnn(C)c2n1 | 1.89%
57 | CC(=O)Nc1cccc(C(=O)N(C)C(C)Cc2cc(C)ccn2)c1 (stereo not given) | 11%
58 | O=C1O[C@@H]2CN(C3CCOCC3)C[C@@H]2N1CCc1cccc(Cl)c1 | -1.11%
59 | CC(C)Cc1nc(CO)n(-c2ccc3c(c2)OCCO3)n1 | -1.86%
60 | CCC[C@@H]1CN(Cc2ccc3c(c2)OCCO3)C[C@H]1C(=O)O | 0.324%
61 | CCC[C@H]1CN(S(C)(=O)=O)C[C@@H]1NC(=O)CCOCC | 0.224%
62 | Cc1cc2nc(C(C)C)cc(N(C)CC3CCN(C(C)C)C3)n2n1 (stereo not given) | 7.26%
63 | COc1cc(C(=O)N2CC(Oc3ccccc3Cl)C2)ccn1 | -3.52%
64 | CC(C)CN1CC(c2nc(-c3ccc(F)cc3)c[nH]2)CC1=O (stereo not given) | 6.8%
65 | O=C(O)c1cc(-c2ccoc2)cc(S(=O)(=O)NC2CC2)c1 | -2.18%
66 | NC(=O)CN1CCCC(C(=O)N2CCC(Oc3ncccn3)CC2)C1 (stereo not given) | -41.6%

Row | SMILES | cytotoxicity at 10 µM
67 | O=C(C1CCOc2ccccc2C1)N1Cc2cnn(CCO)c2C1 (stereo not given) | 4.61%
68 | CCCS(=O)(=O)N1CCCC(CCC(=O)N(C)CCc2ccccn2)C1 (stereo not given) | 5.02%
69 | CCc1oc(C(=O)NCCNS(C)(=O)=O)cc1CN1CCCC1 | 5.53%
70 | O=C(O)c1ccnc(-c2ccnc(COc3ccccc3Cl)n2)c1 | -9.86%
71 | Cc1nc(N2CCOc3ccc(CO)cc3C2)c2c(C)noc2n1 | 2.18%
72 | CCCNc1ncc(CN2CCC3(CC2)CNC(=O)C3)cn1 | -7.07%
73 | CCc1ncc2c(n1)CN(C(=O)Cc1cc(OC)cc(OC)c1)C2 | 2.78%
74 | CC(C)N1CCCC(C(=O)NCCCc2cnn(C)c2)C1 (stereo not given) | 17.1%
75 | Cc1[nH]ccc1C(=O)N[C@H]1CN(S(C)(=O)=O)C[C@@H]1C1CC1 | 3.28%
76 | COc1ccc2nc(CNC(=O)c3cc(C(C)C)on3)[nH]c2c1 | 0.0964%
77 | CCn1cnnc1CCNC(=O)CCNC(=O)c1ccccc1F | 4.49%
78 | O=C(O)[C@@H]1CN(Cc2cc3c(cc2Cl)OCO3)C[C@H]1C1CC1 | 0.0851%
79 | Cc1ccc(O)c(CN(Cc2ccccc2)Cc2nccs2)n1 | 0.31%
80 | COCCNc1nc2c(c(N3CCn4nc(C)cc4C3)n1)CCNCC2 | 7.8%
81 | COc1nc2c(cc1C(=O)NCCc1nc(C)c(C(=O)O)s1)CCC2 | 13.3%
82 | CN(C)C[C@@H]1CN(C(=O)Cc2cccc(O)c2)C[C@@H]1CO | 1.92%
83 | CC(C)Cc1ncc2c(n1)CN(C(=O)c1ccc(CN3CCCC3)o1)C2 | -1.66%
84 | O=C(CN1CCOC(Cn2cccn2)C1)NCc1ccco1 (stereo not given) | -14.6%
85 | Cc1cc(C)c(CNC(=O)NCc2ccc(F)cc2)c(=O)[nH]1 | -6.34%
86 | CN(CC(=O)NC1(C)CCS(=O)(=O)C1)Cc1ccc(F)c(F)c1 (stereo not given) | -1.55%
87 | Cc1nn(C)c(N(C)C)c1CNCc1ccc(OCCN(C)C)cc1 | -4.89%
88 | O=C(c1sccc1C1CC1)N1CCN(CC(F)(F)F)CC1 | -1.58%

Row | SMILES | cytotoxicity at 10 µM
89 | O=C(O)c1cc(S(=O)(=O)Nc2cc(Cl)ccc2F)cc2c1OCCO2 | -18.7%
90 | N#Cc1ccc(OCCNCCn2cccn2)cc1 | -4.11%
91 | O=C(CCCNc1ncccn1)N1CCCC(n2cncn2)C1 (stereo not given) | -4.56%
92 | O=C1CC2(CCCNC2)C(=O)N1Cc1ccccc1 (stereo not given) | 12.1%
93 | O=C1CO[C@@H]2CN(CC3CCOC3)C[C@H]2N1Cc1cccc(F)c1 (stereo not given in full) | -73.5%
94 | O=C(C[C@@H]1COC[C@H]2CN(C3CCC3)C[C@@H]12)NCc1cccnc1 | 12.9%
95 | CN1CCc2c(CNc3ncccn3)n[nH]c2C1 | -3.21%
96 | N#Cc1cccc(CN2CC3(CCCCN3c3cncnc3)CC2=O)c1 (stereo not given) | 2.53%
97 | CCN(CC)Cc1cnc2n1CCN(Cc1c(C)noc1C)CC2 | 11.2%
98 | N#Cc1ccc(N2CCC3(CCC(=O)N3Cc3cccnc3)CC2)nc1 | -112%
99 | CN1CCN(Cc2cn3c(n2)CN(Cc2cccc(F)c2)CC3)CC1 | -125%
100 | CN(C)CCN1C(=O)C2(CCN(CC3CC3)CC2)c2ccccc21 | -120%
101 | CNC(=O)COC1COC2(CCN(c3ncccn3)CC2)C1 (stereo not given) | -3.4%
102 | CN(C)[C@@H]1CCN(S(=O)(=O)C2CC2)[C@H]1Cc1ccccc1 | -7.46%
103 | Cn1ccc(CN2CCCC23CCN(Cc2nccn2C)CC3)n1 | -109%
104 | CCc1ccc2c(C3CN(CC4CCC4)C3)ncn2c1 | 7.11%
105 | O=C(NCC1CC2(CO1)CN(Cc1cccs1)C2)C1CCC1 (stereo not given) | -94.1%
106 | O=C(Cc1ccccn1)N1CCC2(CC1)CN(c1ncccn1)CCO2 | -74.3%
107 | O=C(COC[C@@]12CCC[C@@H]1CN(C1CCC1)C2)N1CCCC1 | -110%
108 | O=C1C[C@@H]2CC[C@H](CN1)N2C1CCSCC1 | 0.915%
109 | O=C(CCC1CCCC1)N1C[C@@H]2CC[C@H]1CN(Cc1ccncc1)C2 | -3.76%
110 | CCOc1cccc(C(=O)N2C[C@@H]3CC[C@H]2CN(C(=O)C2CCC2)C3)c1 | 5.73%
